Laboratory results reported in ChEMBL document CHEMBL3286116, “Synthesis, biological evaluation and structure-activity correlation study of a series of imidazol-based compounds as Candida albicans inhibitors” (Eur J Med Chem, 2014).
In brackets after ≈: the same amount, converted by molar mass.

Columns and labels:
Assay type in all cases: functional
Candida albicans [1] = assay: Antifungal activity against Candida albicans PMC 1041R after 48 hrs by CLSI broth microdilution method
In short: (§1)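 Yeast CLSI broth microdilution (M27-A3). Compounds dissolved in DMSO at 100× the top test concentration, then diluted as serial two-fold dilutions in RPMI 1640 to final 0.125–64. Inoculum was 1.0–1.5 × 10^3 cells mL−1, incubated at 35 °C and read for growth at 48 h. MIC is the lowest concentration giving ≥50% growth inhibition versus growth control. Reported as the median of five replicates and as the geometric mean.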

Cryptococcus neoformans [2] = assay: Antifungal activity against Cryptococcus neoformans PMC 2103 after 72 hrs by CLSI broth microdilution method; details: PMC 2103, 72 h
In short: (§2)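 Cryptococcus neoformans tested by CLSI broth microdilution in RPMI 1640, with serial two-fold dilutions from DMSO stocks at 100× the top concentration, final 0.125–64. Inoculum was 1.0–1.5 × 10^3 cells mL−1 at 35 °C, with growth read at 72 h. MIC is the lowest concentration with ≥50% growth inhibition versus control. Median of five replicates, plus geometric mean.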

Candida albicans [3] = assay: Antifungal activity against Candida albicans ATCC 90028 after 48 hrs by CLSI broth microdilution method; details: ATCC 90028, 48 h; in short: as §1
Nannizzia gypsea [4] = assay: Antifungal activity against Microsporum gypseum PMC 7331 after 72 hrs by CLSI broth microdilution method; details: PMC 7331, 72 h
In short: (§3)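 Dermatophytes tested by CLSI broth microdilution for filamentous fungi (M38-A2). Serial two-fold dilutions of DMSO-dissolved compound in RPMI 1640, final 0.125–64. Inoculum was 0.4–5 × 10^4 CFU mL−1, incubated at 35 °C and read at 72 h. MIC80 is the lowest concentration giving ≥80% growth inhibition versus growth control. Median of five replicates, plus geometric mean.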

Nakaseomyces glabratus [5] = assay: Antifungal activity against Candida glabrata PMC 0852R after 48 hrs by CLSI broth microdilution method; in short: as §1
Nakaseomyces glabratus [6] = assay: Ratio of fluconazole MIC to compound MIC for Candida glabrata PMC 0851R after 48 hrs by CLSI broth microdilution method
Nakaseomyces glabratus [7] = assay: Ratio of fluconazole MIC to compound MIC for Candida glabrata PMC 0852R after 48 hrs by CLSI broth microdilution method
Candida albicans [8] = assay: Antifungal activity against Candida albicans PMC 1042R after 48 hrs by CLSI broth microdilution method; in short: as §1
Nakaseomyces glabratus [9] = assay: Ratio of fluconazole MIC to compound MIC for Candida glabrata PMC 0850R after 48 hrs by CLSI broth microdilution method
Candida albicans [10] = assay: Ratio of fluconazole MIC to compound MIC for Candida albicans PMC 1041R after 48 hrs by CLSI broth microdilution method
Candida parapsilosis [11] = assay: Antifungal activity against Candida parapsilosis ATCC 22019 after 48 hrs by CLSI broth microdilution method; details: Lodderomyces parapsilosis, ATCC 22019, 48 h; in short: as §1
Nannizzia gypsea [12] = assay: Antifungal activity against Microsporum gypseum DSM 3824 after 72 hrs by CLSI broth microdilution method; details: DSM 3824, 72 h; in short: as §3
[13] = test system: Trichophyton mentagrophytes; assay: Antifungal activity against Trichophyton mentagrophytes PMC 6503 after 72 hrs by CLSI broth microdilution method; details: PMC 6503, 72 h; in short: as §3
[14] = test system: Trichophyton mentagrophytes; assay: Antifungal activity against Trichophyton mentagrophytes PMC 6552 after 72 hrs by CLSI broth microdilution method; details: PMC 6552, 72 h; in short: as §3
Candida albicans [15] = assay: Ratio of fluconazole MIC to compound MIC for Candida albicans PMC 1040R after 48 hrs by CLSI broth microdilution method
Cryptococcus neoformans [16] = assay: Antifungal activity against Cryptococcus neoformans DSM 11959 after 72 hrs by CLSI broth microdilution method; details: DSM 11959, 72 h; in short: as §2
Nakaseomyces glabratus [17] = assay: Antifungal activity against Candida glabrata PMC 0851R after 48 hrs by CLSI broth microdilution method; in short: as §1
Candida albicans [18] = assay: Antifungal activity against Candida albicans ATCC 20891 after 48 hrs by CLSI broth microdilution method; details: ATCC 20891, 48 h; in short: as §1
Nakaseomyces glabratus [19] = assay: Antifungal activity against Candida glabrata PMC 0805 after 48 hrs by CLSI broth microdilution method; details: PMC 0805, 48 h; in short: as §1
Candida albicans [20] = assay: Antifungal activity against Candida albicans PMC 1011 after 48 hrs by CLSI broth microdilution method; details: PMC 1011, 48 h; in short: as §1
Cryptococcus neoformans [21] = assay: Antifungal activity against Cryptococcus neoformans PMC 2102 after 72 hrs by CLSI broth microdilution method; details: PMC 2102, 72 h; in short: as §2
Candida parapsilosis [22] = assay: Antifungal activity against Candida parapsilosis DSM 11224 after 48 hrs by CLSI broth microdilution method; details: Lodderomyces parapsilosis, DSM 11224, 48 h; in short: as §1
Pichia kudriavzevii [23] = assay: Antifungal activity against Candida krusei PMC 0613 after 48 hrs by CLSI broth microdilution method; details: PMC 0613, 48 h; in short: as §1
Candida albicans [24] = assay: Antifungal activity against Candida albicans ATCC 24433 after 48 hrs by CLSI broth microdilution method; details: ATCC 24433, 48 h; in short: as §1
Cryptococcus neoformans [25] = assay: Antifungal activity against Cryptococcus neoformans PMC 2107 after 72 hrs by CLSI broth microdilution method; details: PMC 2107, 72 h; in short: as §2
[26] = test system: Trichophyton mentagrophytes; assay: Antifungal activity against Trichophyton mentagrophytes PMC 6531 after 72 hrs by CLSI broth microdilution method; details: PMC 6531, 72 h; in short: as §3
Candida tropicalis [27] = assay: Antifungal activity against Candida tropicalis DSM 11953 after 48 hrs by CLSI broth microdilution method; details: DSM 11953, 48 h; in short: as §1
[28] = test system: Trichophyton mentagrophytes; assay: Antifungal activity against Trichophyton mentagrophytes PMC 6515 after 72 hrs by CLSI broth microdilution method; details: PMC 6515, 72 h; in short: as §3
Candida albicans [29] = assay: Ratio of fluconazole MIC to compound MIC for Candida albicans PMC 1042R after 48 hrs by CLSI broth microdilution method
Candida tropicalis [30] = assay: Antifungal activity against Candida tropicalis PMC 0910 after 48 hrs by CLSI broth microdilution method; details: PMC 0910, 48 h; in short: as §1
Nakaseomyces glabratus [31] = assay: Antifungal activity against Candida glabrata PMC 0807 after 48 hrs by CLSI broth microdilution method; details: PMC 0807, 48 h; in short: as §1
Pichia kudriavzevii [32] = assay: Antifungal activity against Candida krusei DSM 6128 after 48 hrs by CLSI broth microdilution method; details: DSM 6128, 48 h; in short: as §1
Nakaseomyces glabratus [33] = assay: Antifungal activity against Candida glabrata PMC 0850R after 48 hrs by CLSI broth microdilution method; in short: as §1
[34] = test system: Trichophyton mentagrophytes; assay: Antifungal activity against Trichophyton mentagrophytes PMC 6509 after 72 hrs by CLSI broth microdilution method; details: PMC 6509, 72 h; in short: as §3
Nakaseomyces glabratus [35] = assay: Antifungal activity against Candida glabrata PMC 0853R after 48 hrs by CLSI broth microdilution method; in short: as §1
Candida albicans [36] = assay: Antifungal activity against Candida albicans ATCC 3153 after 48 hrs by CLSI broth microdilution method; details: ATCC 3153, 48 h; in short: as §1
[37] = test system: Trichophyton mentagrophytes; assay: Antifungal activity against Trichophyton mentagrophytes DSM 4870 after 72 hrs by CLSI broth microdilution method; details: DSM 4870, 72 h; in short: as §3
Candida albicans [38] = assay: Antifungal activity against Candida albicans PMC 1040R after 48 hrs by CLSI broth microdilution method; in short: as §1
Candida albicans [39] = assay: Antifungal activity against Candida albicans ATCC 10261 after 48 hrs by CLSI broth microdilution method; details: ATCC 10261, 48 h; in short: as §1
Nannizzia gypsea [40] = assay: Antifungal activity against Microsporum gypseum PMC 7303 after 72 hrs by CLSI broth microdilution method; details: PMC 7303, 72 h; in short: as §3
Nakaseomyces glabratus [41] = assay: Ratio of fluconazole MIC to compound MIC for Candida glabrata PMC 0853R after 48 hrs by CLSI broth microdilution method
Candida albicans [42] = assay: Antifungal activity against Candida albicans ATCC 10231 after 48 hrs by CLSI broth microdilution method; details: ATCC 10231, 48 h; in short: as §1
Candida albicans [43] = assay: Antifungal activity against Candida albicans ATCC 76615 after 48 hrs by CLSI broth microdilution method; details: ATCC 76615, 48 h; in short: as §1
Cryptococcus neoformans [44] = assay: Antifungal activity against Cryptococcus neoformans PMC 2115 after 72 hrs by CLSI broth microdilution method; details: PMC 2115, 72 h; in short: as §2
Cryptococcus neoformans [45] = assay: Antifungal activity against Cryptococcus neoformans PMC 2136 after 72 hrs by CLSI broth microdilution method; details: PMC 2136, 72 h; in short: as §2
Cryptococcus neoformans [46] = assay: Antifungal activity against Cryptococcus neoformans PMC 2123 after 72 hrs by CLSI broth microdilution method; details: PMC 2123, 72 h; in short: as §2
Cryptococcus neoformans [47] = assay: Antifungal activity against Cryptococcus neoformans PMC 2111 after 72 hrs by CLSI broth microdilution method; details: PMC 2111, 72 h; in short: as §2

MIC50 (Candida albicans [1]): 4 mg/L (≈ 8.98 µM)
MIC50 (Cryptococcus neoformans [2]): 4 mg/L (≈ 8.98 µM)
MIC50 (Candida albicans [3]): 0.125 mg/L (≈ 0.281 µM)
MIC80 (Nannizzia gypsea [4]): 1 mg/L (≈ 2.25 µM)
MIC50 (Nakaseomyces glabratus [5]): 4 mg/L (≈ 8.98 µM)
MIC50 (Candida albicans [8]): 1 mg/L (≈ 2.25 µM)
MIC50 (Candida parapsilosis [11]): 0.5 mg/L (≈ 1.12 µM)
MIC80 (Nannizzia gypsea [12]): 8 mg/L (≈ 18 µM)
MIC80 [13]: 2 mg/L (≈ 4.49 µM)
MIC80 [14]: 1 mg/L (≈ 2.25 µM)
MIC50 (Cryptococcus neoformans [16]): 4 mg/L (≈ 8.98 µM)
MIC50 (Nakaseomyces glabratus [17]): 8 mg/L (≈ 18 µM)
MIC50 (Candida albicans [18]): 0.25 mg/L (≈ 0.561 µM)
MIC50 (Nakaseomyces glabratus [19]): 0.5 mg/L (≈ 1.12 µM)
MIC50 (Candida albicans [20]): 0.125 mg/L (≈ 0.281 µM)
MIC50 (Cryptococcus neoformans [21]): 4 mg/L (≈ 8.98 µM)
MIC50 (Candida parapsilosis [22]): 0.5 mg/L (≈ 1.12 µM)
MIC50 (Pichia kudriavzevii [23]): 0.5 mg/L (≈ 1.12 µM)
MIC50 (Candida albicans [24]): 0.25 mg/L (≈ 0.561 µM)
MIC50 (Cryptococcus neoformans [25]): 2 mg/L (≈ 4.49 µM)
MIC80 [26]: 8 mg/L (≈ 18 µM)
MIC50 (Candida tropicalis [27]): 4 mg/L (≈ 8.98 µM)
MIC80 [28]: 4 mg/L (≈ 8.98 µM)
MIC50 (Candida tropicalis [30]): 2 mg/L (≈ 4.49 µM)
MIC50 (Nakaseomyces glabratus [31]): 4 mg/L (≈ 8.98 µM)
MIC50 (Pichia kudriavzevii [32]): 4 mg/L (≈ 8.98 µM)
MIC50 (Nakaseomyces glabratus [33]): 4 mg/L (≈ 8.98 µM)
MIC80 [34]: 8 mg/L (≈ 18 µM)
MIC50 (Nakaseomyces glabratus [35]): 4 mg/L (≈ 8.98 µM)
MIC50 (Candida albicans [36]): 0.25 mg/L (≈ 0.561 µM)
MIC80 [37]: 16 mg/L (≈ 35.9 µM)
MIC50 (Candida albicans [38]): 32 mg/L (≈ 71.9 µM)
MIC50 (Candida albicans [39]): 0.5 mg/L (≈ 1.12 µM)
MIC80 (Nannizzia gypsea [40]): 1 mg/L (≈ 2.25 µM)
MIC50 (Candida albicans [42]): 0.5 mg/L (≈ 1.12 µM)
MIC50 (Candida albicans [43]): 0.5 mg/L (≈ 1.12 µM)
MIC50 (Cryptococcus neoformans [44]): 4 mg/L (≈ 8.98 µM)
MIC50 (Cryptococcus neoformans [45]): 4 mg/L (≈ 8.98 µM)
MIC50 (Cryptococcus neoformans [46]): 4 mg/L (≈ 8.98 µM)
MIC50 (Cryptococcus neoformans [47]): 2 mg/L (≈ 4.49 µM)
Compound: O=C(O[C@H](Cn1ccnc1)c1ccc(Cl)cc1)N1CCN(c2ccc(Cl)cc2)CC1
Ratio (Nakaseomyces glabratus [6]): 10
Ratio (Nakaseomyces glabratus [7]): 10
Ratio (Nakaseomyces glabratus [9]): 10
Ratio (Candida albicans [10]): 10
Ratio (Candida albicans [15]): 10
Ratio (Candida albicans [29]): 10
Ratio (Nakaseomyces glabratus [41]): 10
